Laboratory results from ChEMBL document CHEMBL1687922, “Dipeptidyl peptidase IV dependent water-soluble prodrugs of highly lipophilic bicyclic nucleoside analogues” (J Med Chem, 2011).
≈ marks a conversion by molar mass, not a printed value.

Columns and labels:
[1] = Cytotoxicity against HEL cells assessed as inhibition of cell proliferation; format: cell-based; details: human
[2] = Aqueous solubility of the compound at 25 DegC after 24 hrs; format: physicochemical; details: water
Outline: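 Thermodynamic water solubility was measured at 25 °C after 24 h, typically as the mean of two measurements (variation <20%).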

[3] = Stability of the compound assessed as conversion of prodrug to 3-[(2R,4S, 5R)-4-hydroxy-5-(hydroxymethyl)oxolan-2-yl]-6-(4-pentylphenyl)furo[2, 3-d]pyrimidin-2-one in presence of Dipeptidyl-peptidase 4, 20 % bovine serum and 2.5 uM DPPIV inhibitor vildagliptin; format: physicochemical; details: cattle
Outline: (§1)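 Prodrug conversion by purified DPPIV/CD26 or by human, bovine or murine serum (20% in PBS) was run with varying concentrations of vildagliptin. Prodrug, intermediate and parent were quantified by HPLC.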

[4] = Stability of the compound assessed as conversion of prodrug to 3-[(2R,4S, 5R)-4-hydroxy-5-(hydroxymethyl)oxolan-2-yl]-6-(4-pentylphenyl)furo[2, 3-d]pyrimidin-2-one in presence of Dipeptidyl-peptidase 4, 20 % murine serum and 2.5 uM DPPIV inhibitor vildagliptin; format: physicochemical; details: mouse; outline: as §1
[5] = system: Human alphaherpesvirus 3; test: Antiviral activity against Varicella zoster virus YS infected in HEL cells assessed as reduction in virus induced cytopathicity; format: functional, organism-based; details: Human alphaherpesvirus 3, YS
Outline: (§2)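 Confluent HEL fibroblast monolayers were infected with 20 PFU of VZV (Oka or YS strain). After 1-2 h adsorption, residual virus was removed and varying compound concentrations were added. Plaque formation was scored when untreated infected controls reached completion.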

[6] = system: Human alphaherpesvirus 3; test: Antiviral activity against Varicella zoster virus OKA infected in HEL cells assessed as reduction in virus induced cytopathicity; format: functional, organism-based; details: Human alphaherpesvirus 3, OKA; outline: as §2
[7] = system: Caco-2; test: Stability in human CaCo-2 cells assessed as appearance of 3-[(2R,4S, 5R)-4-hydroxy-5-(hydroxymethyl)oxolan-2-yl]-6-(4-pentylphenyl)furo[2, 3-d]pyrimidin-2-one at the apical side of the cell; format: ADME, cell-based; details: in the assay text read “basolateral side” for “apical side”
Outline: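 CaCo-2 cells were seeded at 1.5 × 10⁵ cells/well in upper cups of dual-chamber 24-well trays in DMEM with 10% FBS and grown to confluence (~3 days). Upper medium was replaced with DMEM containing compound at 100 μM; bottom medium was replaced with PBS. Upper and bottom cups were sampled at 0-7 and 24 h into cold methanol and analysed by HPLC.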

[8] = Stability of the compound assessed as conversion of prodrug to 3-[(2R,4S, 5R)-4-hydroxy-5-(hydroxymethyl)oxolan-2-yl]-6-(4-pentylphenyl)furo[2, 3-d]pyrimidin-2-one in presence of Dipeptidyl-peptidase 4, 20 % human serum and 2.5 uM DPPIV inhibitor vildagliptin; format: physicochemical; outline: as §1
[9] = Chemical stability of the compound in PBS buffer at pH 7.4 assessed as compound remaining after 24 hrs by HPLC; format: physicochemical; details: read-out: Stability
Outline: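 Prodrug was held in PBS pH 7.4 at room temperature for 24 h. Percent intact prodrug was determined by HPLC.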

[10] = Cytotoxicity against HEL cells assessed as alteration of cell morphology; format: cell-based; details: human
Outline: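 Uninfected HEL fibroblasts were exposed to the test compounds. MCC is the minimal concentration giving microscopically detectable alteration of cell morphology.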

[11] = Stability of the compound assessed as conversion of prodrug to 3-[(2R,4S, 5R)-4-hydroxy-5-(hydroxymethyl)oxolan-2-yl]-6-(4-pentylphenyl)furo[2, 3-d]pyrimidin-2-one in presence of Dipeptidyl-peptidase 4 and 2.5 uM DPPIV inhibitor vildagliptin; format: physicochemical; outline: as §1
[12] = system: Mus musculus; test: Bioavailability in mouse assessed as fold increase in 3-[(2R,4S, 5R)-4-hydroxy-5-(hydroxymethyl)oxolan-2-yl]-6-(4-pentylphenyl)furo[2, 3-d]pyrimidin-2-one level within 0 to 180 mins administered by oral gavage; format: ADME, organism-based; details: in vivo
Outline: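 Female mice received equimolar single oral gavage doses (parent […]) in 0.5% carboxymethylcellulose. Three mice per time point were sacrificed at 15, 30, 45, 60, 90, 120 and 180 min. Plasma was analysed for parent compound by HPLC with fluorescence detection, using relative peak areas. Fold increase in parent plasma levels over 0-180 min was calculated relative to the parent compound.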

[13] = Stability of the compound assessed as conversion of prodrug to 3-[(2R,4S, 5R)-4-hydroxy-5-(hydroxymethyl)oxolan-2-yl]-6-(4-pentylphenyl)furo[2, 3-d]pyrimidin-2-one in presence of Dipeptidyl-peptidase 4 and 20 % human serum; format: physicochemical
Outline: (§3)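 Prodrug at 50 μM in PBS (0.1% DMSO) at 37 °C; reaction started with purified CD26 (1.5 mU) or 20% human or bovine serum in PBS. Aliquots taken at time points were quenched in cold methanol on ice, centrifuged, and the supernatant analysed by reverse-phase RP-8 HPLC (NaH2PO4/heptanesulfonic acid pH 3.2 versus acetonitrile gradient) for prodrug, intermediates and parent.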

[14] = Stability of the compound assessed as conversion of prodrug to 3-[(2R,4S, 5R)-4-hydroxy-5-(hydroxymethyl)oxolan-2-yl]-6-(4-pentylphenyl)furo[2, 3-d]pyrimidin-2-one in presence of Dipeptidyl-peptidase 4 and 20 % bovine serum; format: physicochemical; details: cattle; outline: as §3
[15] = Aqueous solubility of the compound at 25 DegC after 4 hrs; format: physicochemical; details: water
[16] = Stability of the compound assessed as conversion of prodrug to 3-[(2R,4S, 5R)-4-hydroxy-5-(hydroxymethyl)oxolan-2-yl]-6-(4-pentylphenyl)furo[2, 3-d]pyrimidin-2-one in presence of Dipeptidyl-peptidase 4; format: physicochemical; outline: as §3

SMILES | solubility at 24 h [2] [mg/mL] | Activity [3] | Activity [4] | EC50 [5] [nM] | EC50 [6] [nM] | Activity [7] | Activity [8] | remaining at 24 h [9] [%] | Activity [11] | fold change (FC) [12] | Activity [13] | Activity [14] | solubility at 4 h [15] [mg/mL] | Activity [16] | CC50 [1] [nM] | MCC [10] [µM]
CCCCCc1ccc(-c2cc3cn([C@H]4C[C@H](O)[C@@H](COC(=O)[C@@H](NC(=O)[C@@H]5CCCN5C(=O)[C@@H](N)C(C)C)C(C)C)O4)c(=O)nc3o2)cc1 | 1.2 (≈ 1.73 mM) | Not Active | Not Active | 154 | 89 | Active | Not Active | > 95 | Not Active | 13 |  |  |  |  | > 100000 | > 2
CCCCCc1ccc(-c2cc3cn([C@H]4C[C@H](OC(=O)[C@@H](NC(=O)[C@@H]5CCCN5C(=O)[C@@H](N)C(C)C)C(C)C)[C@@H](COC(=O)[C@@H](NC(=O)[C@@H]5CCCN5C(=O)[C@@H](N)C(C)C)C(C)C)O4)c(=O)nc3o2)cc1 | 77 (≈ 77.8 mM) |  |  | 260 | 127 |  |  | > 95 |  | 12 |  |  |  |  | 50000 | > 5
CCCCCc1ccc(-c2cc3cn([C@H]4C[C@H](O)[C@@H](COC(=O)[C@@H](NC(=O)[C@@H]5CCCN5C(=O)[C@@H](N)CC(N)=O)C(C)C)O4)c(=O)nc3o2)cc1 | 39 (≈ 55 mM) |  |  | 85 | 42 |  |  | > 95 |  |  |  |  |  | Active | 56000 | > 5
CCCCCc1ccc(-c2cc3cn([C@H]4C[C@H](O)[C@@H](COC(=O)[C@@H](NC(=O)[C@@H]5CCCN5C(=O)[C@@H](N)CCCCN)C(C)C)O4)c(=O)nc3o2)cc1 | 55 (≈ 76.1 mM) |  |  | 22 | 18 |  |  | > 95 |  | 15 |  |  |  | Active | 29000 | > 5
CCCCCc1ccc(-c2cc3cn([C@H]4C[C@H](O)[C@@H](COC(=O)[C@@H](NC(=O)[C@@H]5CCCN5C(=O)[C@@H](N)CC(=O)O)C(C)C)O4)c(=O)nc3o2)cc1 | 15 (≈ 21.1 mM) |  |  | 73 | 32 |  |  | > 95 |  |  | Not Active | Not Active |  | Active | 52000 | > 5
CCCCCc1ccc(-c2cc3cn([C@H]4C[C@H](O)[C@@H](CO)O4)c(=O)nc3o2)cc1 [CF1743] | 0.018 (≈ 0.0452 mM) |  |  |  |  |  |  |  |  |  |  |  |  |  |  | > 20

Further compounds by falling EC50 [5], results first:

solubility at 24 h [2] [mg/mL] | Activity [3] | Activity [4] | EC50 [5] [nM] | EC50 [6] [nM] | Activity [7] | Activity [8] | remaining at 24 h [9] [%] | Activity [11] | fold change (FC) [12] | Activity [13] | Activity [14] | solubility at 4 h [15] [mg/mL] | Activity [16] | SMILES | CC50 [1] [nM] | MCC [10] [µM]
5.2 (≈ 7.49 mM) |  |  | 16 | 18 |  |  | > 95 |  | 7 |  |  |  |  | CCCCCc1ccc(-c2cc3cn([C@H]4C[C@H](OC(=O)[C@@H](NC(=O)[C@@H]5CCCN5C(=O)[C@@H](N)C(C)C)C(C)C)[C@@H](CO)O4)c(=O)nc3o2)cc1 | 17000 | 60
 |  |  | 10 | 13 |  |  | 52 |  |  | Active | Active | 1.1 (≈ 1.48 mM) |  | CCCCCc1ccc(-c2cc3cn([C@H]4C[C@H](O)[C@@H](COC(=O)[C@H](Cc5ccccc5)NC(=O)[C@@H]5CCCN5C(=O)[C@@H](N)C(C)C)O4)c(=O)nc3o2)cc1 | 40000 | > 0.5
 |  |  | 6 | 9 |  |  | 69 |  | 11 | Active | Active | 14 (≈ 19.8 mM) |  | CCCCCc1ccc(-c2cc3cn([C@H]4C[C@H](O)[C@@H](COC(=O)[C@H](CC(C)C)NC(=O)[C@@H]5CCCN5C(=O)[C@@H](N)C(C)C)O4)c(=O)nc3o2)cc1 | 31000 | > 0.5
 |  |  | 3 | 6 |  |  | 74 |  |  | Active | Active | 6.1 (≈ 9.16 mM) |  | CCCCCc1ccc(-c2cc3cn([C@H]4C[C@H](O)[C@@H](COC(=O)[C@H](C)NC(=O)[C@@H]5CCCN5C(=O)[C@@H](N)C(C)C)O4)c(=O)nc3o2)cc1 | 44000 | > 0.5
